pIC50, pKi: −log10 of the molar value. The source made the active and inactive calls. The rule behind the calls is not given here.
Legend:
[1] = molecular target: T1, 5-hydroxytryptamine receptor 6 (Homo sapiens, UniProt P50406); test: Antagonist activity at human recombinant 5HT6 receptor expressed in HEK293 cells assessed as inhibition of serotonin-induced cAMP production by LANCE assay relative to serotonin; type: functional, cell-based
In short: (§1)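 HEK-293 cells with a tetracycline-inducible (T-Rex) human 5-HT6 receptor, grown in DMEM/10% FBS with blasticidin S and zeocin and induced with tetracycline the day before. Medium was swapped for HBSS with 1 mM MgCl2, 1 mM CaCl2, IBMX and 5 mM HEPES, pH 7.4. Compounds (0.1% DMSO) were added 15 min at RT, then 10 nM serotonin for 30 min. cAMP read by LANCE; 2 independent experiments in duplicate.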

[2] = molecular target: T1, 5-hydroxytryptamine receptor 6; test: Antagonist activity at human recombinant 5HT6 receptor expressed in HEK293 cells assessed as inhibition of serotonin-induced cAMP production by LANCE assay; type: functional, cell-based; in short: as §1
[3] = molecular target: T2, Alpha-1A adrenergic receptor (Homo sapiens) (UniProt P35348); test: Binding affinity to adrenergic alpha1A receptor at 10 uM by radioligand displacement assay
T2 sequence (whole entry): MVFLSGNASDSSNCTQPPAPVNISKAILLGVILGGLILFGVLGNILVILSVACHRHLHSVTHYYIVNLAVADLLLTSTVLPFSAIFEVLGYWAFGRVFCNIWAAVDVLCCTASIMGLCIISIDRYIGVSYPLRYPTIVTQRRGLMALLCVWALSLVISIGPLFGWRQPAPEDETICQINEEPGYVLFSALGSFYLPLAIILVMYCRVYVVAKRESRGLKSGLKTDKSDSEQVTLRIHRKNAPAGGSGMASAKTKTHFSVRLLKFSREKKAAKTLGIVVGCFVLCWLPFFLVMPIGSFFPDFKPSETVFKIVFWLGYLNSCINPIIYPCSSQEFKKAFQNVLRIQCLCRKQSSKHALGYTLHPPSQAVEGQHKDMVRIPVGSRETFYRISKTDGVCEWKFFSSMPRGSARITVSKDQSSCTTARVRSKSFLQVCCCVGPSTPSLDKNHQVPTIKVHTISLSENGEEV
In short: (§2)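 Target specificity panel: single-concentration competitive displacement of each target's radioligand, with compound at 1 µM or 10 µM as stated per line. Run by an outside contract lab under its internal protocols; mean ± SE, n = 2.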

[4] = molecular target: T3, Alpha-1D adrenergic receptor (Homo sapiens) (UniProt P25100); test: Binding affinity to adrenergic Alpha-1D receptor at 10 uM by radioligand displacement assay; in short: as §2
T3 sequence (whole entry): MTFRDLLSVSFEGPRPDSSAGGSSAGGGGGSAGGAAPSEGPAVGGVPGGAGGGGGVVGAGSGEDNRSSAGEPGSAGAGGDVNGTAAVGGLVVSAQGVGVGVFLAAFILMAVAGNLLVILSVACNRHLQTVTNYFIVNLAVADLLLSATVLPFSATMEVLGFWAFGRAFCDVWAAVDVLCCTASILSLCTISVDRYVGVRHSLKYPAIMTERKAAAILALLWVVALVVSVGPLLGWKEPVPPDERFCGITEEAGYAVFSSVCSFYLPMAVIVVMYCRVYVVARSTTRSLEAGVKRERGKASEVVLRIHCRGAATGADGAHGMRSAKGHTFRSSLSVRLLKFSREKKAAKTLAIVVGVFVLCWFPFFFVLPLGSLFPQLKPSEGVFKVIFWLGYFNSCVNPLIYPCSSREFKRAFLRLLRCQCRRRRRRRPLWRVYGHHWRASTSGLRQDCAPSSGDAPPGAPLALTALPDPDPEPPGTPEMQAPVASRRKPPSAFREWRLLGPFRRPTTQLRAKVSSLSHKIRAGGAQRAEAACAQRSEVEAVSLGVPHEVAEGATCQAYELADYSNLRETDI

[5] = molecular target: T4, Alpha-1B adrenergic receptor (Homo sapiens) (UniProt P35368); test: Binding affinity to adrenergic Alpha-1B receptor at 10 uM by radioligand displacement assay; in short: as §2
T4 sequence (whole entry): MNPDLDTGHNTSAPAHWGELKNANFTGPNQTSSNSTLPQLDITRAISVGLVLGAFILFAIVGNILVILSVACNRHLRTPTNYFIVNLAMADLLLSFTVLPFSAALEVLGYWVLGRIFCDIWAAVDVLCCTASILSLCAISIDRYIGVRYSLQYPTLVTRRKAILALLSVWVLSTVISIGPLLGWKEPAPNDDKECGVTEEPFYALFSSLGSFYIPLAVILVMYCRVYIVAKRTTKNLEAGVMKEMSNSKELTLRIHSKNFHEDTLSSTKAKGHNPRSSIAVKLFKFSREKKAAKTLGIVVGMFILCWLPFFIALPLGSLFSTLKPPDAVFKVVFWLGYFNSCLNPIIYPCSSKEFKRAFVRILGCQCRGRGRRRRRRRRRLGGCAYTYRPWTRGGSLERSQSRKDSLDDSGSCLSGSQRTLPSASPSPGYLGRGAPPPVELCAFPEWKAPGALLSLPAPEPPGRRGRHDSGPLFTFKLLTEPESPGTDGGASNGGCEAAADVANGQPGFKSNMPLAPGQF

[6] = molecular target: Sodium-dependent dopamine transporter (Homo sapiens) (UniProt Q01959); test: Binding affinity to dopamine transporter at 10 uM by radioligand displacement assay; in short: as §2
Sodium-dependent dopamine transporter (Homo sapiens), sequence (Q01959 whole entry): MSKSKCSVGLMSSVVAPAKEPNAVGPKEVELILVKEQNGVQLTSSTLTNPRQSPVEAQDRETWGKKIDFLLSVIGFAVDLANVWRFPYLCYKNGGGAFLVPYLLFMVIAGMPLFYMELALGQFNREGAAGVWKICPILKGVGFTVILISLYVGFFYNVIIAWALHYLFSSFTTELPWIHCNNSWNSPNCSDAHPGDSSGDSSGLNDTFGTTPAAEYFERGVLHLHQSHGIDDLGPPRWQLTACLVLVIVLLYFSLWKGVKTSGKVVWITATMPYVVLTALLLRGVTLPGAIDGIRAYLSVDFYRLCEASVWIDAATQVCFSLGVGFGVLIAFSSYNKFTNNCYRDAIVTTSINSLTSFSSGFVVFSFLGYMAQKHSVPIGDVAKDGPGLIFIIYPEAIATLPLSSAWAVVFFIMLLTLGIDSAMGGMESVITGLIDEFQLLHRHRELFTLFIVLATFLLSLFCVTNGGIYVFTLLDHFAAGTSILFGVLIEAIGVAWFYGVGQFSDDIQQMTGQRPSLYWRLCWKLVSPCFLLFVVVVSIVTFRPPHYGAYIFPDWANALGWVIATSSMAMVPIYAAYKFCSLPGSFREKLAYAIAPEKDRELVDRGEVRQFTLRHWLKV

[7] = molecular target: Sodium-dependent noradrenaline transporter (Homo sapiens) (UniProt P23975); test: Binding affinity to norepinephrine transporter at 10 uM by radioligand displacement assay; in short: as §2
Sodium-dependent noradrenaline transporter (Homo sapiens), sequence (P23975 whole entry): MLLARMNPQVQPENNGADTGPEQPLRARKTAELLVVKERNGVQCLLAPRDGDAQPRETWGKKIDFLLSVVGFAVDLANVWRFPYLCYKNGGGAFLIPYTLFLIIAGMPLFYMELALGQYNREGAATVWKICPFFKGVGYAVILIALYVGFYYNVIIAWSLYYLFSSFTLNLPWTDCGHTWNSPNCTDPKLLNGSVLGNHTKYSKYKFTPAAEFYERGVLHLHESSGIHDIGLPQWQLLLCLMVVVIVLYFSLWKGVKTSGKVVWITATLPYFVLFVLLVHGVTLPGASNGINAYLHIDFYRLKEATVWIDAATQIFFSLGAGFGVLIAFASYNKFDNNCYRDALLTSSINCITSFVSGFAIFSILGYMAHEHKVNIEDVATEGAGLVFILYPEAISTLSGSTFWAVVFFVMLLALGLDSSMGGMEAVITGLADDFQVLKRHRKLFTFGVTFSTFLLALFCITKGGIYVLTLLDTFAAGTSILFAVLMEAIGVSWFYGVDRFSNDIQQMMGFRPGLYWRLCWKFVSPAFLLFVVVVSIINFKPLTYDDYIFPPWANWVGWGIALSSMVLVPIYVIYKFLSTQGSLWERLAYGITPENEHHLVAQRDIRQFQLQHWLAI

[8] = molecular target: D(3) dopamine receptor (Homo sapiens) (UniProt P35462); test: Binding affinity to dopamine D3 receptor at 10 uM by radioligand displacement assay; in short: as §2
D(3) dopamine receptor (Homo sapiens), sequence (P35462 whole entry): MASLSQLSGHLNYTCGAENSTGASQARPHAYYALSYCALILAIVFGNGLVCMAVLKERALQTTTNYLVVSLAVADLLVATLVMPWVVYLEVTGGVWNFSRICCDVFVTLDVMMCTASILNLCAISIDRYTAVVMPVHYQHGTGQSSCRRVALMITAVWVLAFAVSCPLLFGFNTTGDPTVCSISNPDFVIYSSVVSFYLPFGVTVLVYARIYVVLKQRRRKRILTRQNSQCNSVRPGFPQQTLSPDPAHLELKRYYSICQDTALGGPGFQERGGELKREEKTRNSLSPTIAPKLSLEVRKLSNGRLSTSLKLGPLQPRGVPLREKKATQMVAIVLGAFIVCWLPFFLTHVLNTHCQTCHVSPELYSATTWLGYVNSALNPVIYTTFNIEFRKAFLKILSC

[9] = molecular target: T5, Alpha-2A adrenergic receptor (Homo sapiens) (UniProt P08913); test: Binding affinity to adrenergic alpha2A receptor at 10 uM by radioligand displacement assay; in short: as §2
T5 sequence (whole entry): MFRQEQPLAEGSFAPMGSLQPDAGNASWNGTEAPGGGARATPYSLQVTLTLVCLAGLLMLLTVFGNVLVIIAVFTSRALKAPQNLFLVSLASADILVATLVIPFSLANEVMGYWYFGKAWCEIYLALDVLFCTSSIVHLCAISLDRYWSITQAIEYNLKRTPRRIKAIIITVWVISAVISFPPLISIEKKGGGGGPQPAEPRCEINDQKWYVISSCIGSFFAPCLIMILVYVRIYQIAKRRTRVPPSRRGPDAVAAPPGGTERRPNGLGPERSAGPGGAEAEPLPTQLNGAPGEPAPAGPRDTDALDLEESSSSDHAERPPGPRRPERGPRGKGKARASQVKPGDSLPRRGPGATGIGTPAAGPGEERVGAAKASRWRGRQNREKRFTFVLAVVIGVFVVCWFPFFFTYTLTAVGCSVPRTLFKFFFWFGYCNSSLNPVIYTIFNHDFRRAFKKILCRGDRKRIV

[10] = molecular target: Sigma non-opioid intracellular receptor 1 (Homo sapiens) (UniProt Q99720); test: Binding affinity to sigma 1 receptor at 10 uM by radioligand displacement assay; in short: as §2
Sigma non-opioid intracellular receptor 1 (Homo sapiens), sequence (Q99720 whole entry): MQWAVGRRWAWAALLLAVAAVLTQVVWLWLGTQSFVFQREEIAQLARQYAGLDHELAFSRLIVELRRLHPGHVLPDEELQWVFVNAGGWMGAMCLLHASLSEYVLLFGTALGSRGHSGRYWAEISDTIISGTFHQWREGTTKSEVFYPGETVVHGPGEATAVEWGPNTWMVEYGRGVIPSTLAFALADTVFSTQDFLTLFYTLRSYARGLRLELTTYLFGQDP

[11] = molecular target: T1, 5-hydroxytryptamine receptor 6; test: Binding affinity to human recombinant 5HT6 receptor by radioligand displacement assay
In short: (§3)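 Competitive displacement of the corresponding radioligand, run by an outside contract lab under its internal protocols. Data from one representative experiment in duplicate.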

[12] = molecular target: T2, Alpha-1A adrenergic receptor (Homo sapiens); test: Binding affinity to adrenergic alpha1A receptor at 1 uM by radioligand displacement assay; in short: as §2
[13] = molecular target: T5, Alpha-2A adrenergic receptor (Homo sapiens); test: Binding affinity to adrenergic alpha2A receptor at 1 uM by radioligand displacement assay; in short: as §2
[14] = molecular target: T6, 5-hydroxytryptamine receptor 1A (Homo sapiens, UniProt P08908); test: Binding affinity to 5HT1A receptor by radioligand displacement assay
T6 sequence (P08908 whole entry): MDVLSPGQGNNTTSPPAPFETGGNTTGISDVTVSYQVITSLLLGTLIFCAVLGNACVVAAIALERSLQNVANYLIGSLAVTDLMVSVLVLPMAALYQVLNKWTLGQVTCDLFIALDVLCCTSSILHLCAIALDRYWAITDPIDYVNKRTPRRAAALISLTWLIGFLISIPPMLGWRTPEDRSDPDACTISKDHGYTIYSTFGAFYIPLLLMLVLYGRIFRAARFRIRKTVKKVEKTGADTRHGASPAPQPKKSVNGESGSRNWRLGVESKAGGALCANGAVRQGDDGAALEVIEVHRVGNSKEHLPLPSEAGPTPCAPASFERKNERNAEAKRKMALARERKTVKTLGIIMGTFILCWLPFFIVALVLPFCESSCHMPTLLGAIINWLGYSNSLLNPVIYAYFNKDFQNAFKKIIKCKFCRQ

[15] = molecular target: T3, Alpha-1D adrenergic receptor (Homo sapiens); test: Binding affinity to adrenergic Alpha-1D receptor at 1 uM by radioligand displacement assay; in short: as §2
[16] = molecular target: T7, 5-hydroxytryptamine receptor 7 (Homo sapiens, UniProt P34969); test: Binding affinity to 5HT7 receptor by radioligand displacement assay; in short: as §3
T7 sequence (P34969 whole entry): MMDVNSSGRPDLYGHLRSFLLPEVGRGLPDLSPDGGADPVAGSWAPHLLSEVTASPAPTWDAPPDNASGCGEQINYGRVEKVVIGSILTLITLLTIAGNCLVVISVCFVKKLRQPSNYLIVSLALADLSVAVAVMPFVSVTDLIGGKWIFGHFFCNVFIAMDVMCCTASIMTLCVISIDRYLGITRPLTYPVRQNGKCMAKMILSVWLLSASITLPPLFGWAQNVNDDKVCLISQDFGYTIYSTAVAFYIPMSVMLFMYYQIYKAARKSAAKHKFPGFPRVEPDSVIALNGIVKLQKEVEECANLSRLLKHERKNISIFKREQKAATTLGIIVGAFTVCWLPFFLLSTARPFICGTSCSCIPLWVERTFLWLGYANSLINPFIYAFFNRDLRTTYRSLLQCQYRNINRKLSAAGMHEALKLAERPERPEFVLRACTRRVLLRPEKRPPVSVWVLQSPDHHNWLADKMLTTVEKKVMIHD

[17] = molecular target: Sigma non-opioid intracellular receptor 1 (Homo sapiens) (UniProt Q99720); test: Binding affinity to sigma 1 receptor at 1 uM by radioligand displacement assay; in short: as §2
[18] = molecular target: 5-hydroxytryptamine receptor 2B (Homo sapiens) (UniProt P41595); test: Binding affinity to 5HT2B receptor at 1 uM by radioligand displacement assay; in short: as §2
5-hydroxytryptamine receptor 2B (Homo sapiens), sequence (P41595 whole entry): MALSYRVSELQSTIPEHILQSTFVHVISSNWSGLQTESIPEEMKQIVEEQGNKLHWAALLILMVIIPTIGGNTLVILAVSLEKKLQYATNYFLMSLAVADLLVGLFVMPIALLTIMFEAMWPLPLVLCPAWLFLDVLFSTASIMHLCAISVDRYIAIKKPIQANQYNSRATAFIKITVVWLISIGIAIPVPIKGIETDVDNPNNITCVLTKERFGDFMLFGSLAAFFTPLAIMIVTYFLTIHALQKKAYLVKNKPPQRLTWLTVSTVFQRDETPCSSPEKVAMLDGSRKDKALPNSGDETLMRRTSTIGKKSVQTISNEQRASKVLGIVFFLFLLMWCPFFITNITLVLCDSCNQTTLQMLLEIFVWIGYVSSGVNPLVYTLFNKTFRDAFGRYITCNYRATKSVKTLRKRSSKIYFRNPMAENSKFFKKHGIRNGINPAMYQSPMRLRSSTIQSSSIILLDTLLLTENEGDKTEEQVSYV

[19] = molecular target: Sodium-dependent noradrenaline transporter (Homo sapiens) (UniProt P23975); test: Binding affinity to norepinephrine transporter at 1 uM by radioligand displacement assay; in short: as §2
[20] = Binding affinity to L-type calcium channel at 1 uM by radioligand displacement assay; in short: as §2
[21] = Binding affinity to glycine transporter at 1 uM by radioligand displacement assay; in short: as §2
[22] = molecular target: T1, 5-hydroxytryptamine receptor 6; test: Binding affinity to human recombinant 5HT6 receptor at 1 uM by radioligand displacement assay; in short: as §2
[23] = molecular target: T8, 5-hydroxytryptamine receptor 2C (Homo sapiens) (UniProt P28335); test: Binding affinity to 5HT2C receptor at 1 uM by radioligand displacement assay; in short: as §2
T8 sequence (whole entry): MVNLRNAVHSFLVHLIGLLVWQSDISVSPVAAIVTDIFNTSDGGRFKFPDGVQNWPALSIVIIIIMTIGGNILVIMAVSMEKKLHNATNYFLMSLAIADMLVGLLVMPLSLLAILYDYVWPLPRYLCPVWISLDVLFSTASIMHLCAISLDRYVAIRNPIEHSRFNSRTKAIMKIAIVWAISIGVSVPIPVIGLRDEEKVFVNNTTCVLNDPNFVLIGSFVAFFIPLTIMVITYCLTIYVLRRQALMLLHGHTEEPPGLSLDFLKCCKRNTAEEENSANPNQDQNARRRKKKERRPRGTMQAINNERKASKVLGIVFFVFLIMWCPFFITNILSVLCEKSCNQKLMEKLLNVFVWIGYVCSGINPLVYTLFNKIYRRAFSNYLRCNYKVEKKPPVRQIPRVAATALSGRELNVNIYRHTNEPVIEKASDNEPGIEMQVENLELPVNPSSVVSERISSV

[24] = molecular target: T8, 5-hydroxytryptamine receptor 2C (Homo sapiens); test: (§4) Binding affinity to 5HT2C receptor by radioligand displacement assay; in short: as §3
[25] = molecular target: T9, 5-hydroxytryptamine receptor 2C (Homo sapiens, UniProt P28335); test: as §4; in short: as §3
T9 sequence (P28335 whole entry): T8 sequence (whole entry)

[26] = molecular target: T7, 5-hydroxytryptamine receptor 7; test: Binding affinity to 5HT7 receptor at 1 uM by radioligand displacement assay; in short: as §2
[27] = molecular target: D(3) dopamine receptor (Homo sapiens) (UniProt P35462); test: Binding affinity to dopamine D3 receptor at 1 uM by radioligand displacement assay; in short: as §2
[28] = molecular target: 5-hydroxytryptamine receptor 2A (Homo sapiens) (UniProt P28223); test: Binding affinity to 5HT2A receptor at 1 uM by radioligand displacement assay; in short: as §2
5-hydroxytryptamine receptor 2A (Homo sapiens), sequence (P28223 whole entry): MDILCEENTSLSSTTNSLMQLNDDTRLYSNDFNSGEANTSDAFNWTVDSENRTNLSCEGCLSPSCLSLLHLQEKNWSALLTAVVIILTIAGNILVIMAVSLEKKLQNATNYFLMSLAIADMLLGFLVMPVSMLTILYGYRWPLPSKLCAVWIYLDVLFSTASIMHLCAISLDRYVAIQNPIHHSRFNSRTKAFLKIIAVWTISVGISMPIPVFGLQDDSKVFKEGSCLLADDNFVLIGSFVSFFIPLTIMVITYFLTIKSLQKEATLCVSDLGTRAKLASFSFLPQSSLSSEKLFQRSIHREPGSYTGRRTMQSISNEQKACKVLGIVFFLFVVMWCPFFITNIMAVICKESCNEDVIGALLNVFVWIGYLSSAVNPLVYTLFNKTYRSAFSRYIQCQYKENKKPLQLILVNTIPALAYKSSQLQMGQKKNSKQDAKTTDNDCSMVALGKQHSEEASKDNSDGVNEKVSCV

[29] = molecular target: T4, Alpha-1B adrenergic receptor (Homo sapiens); test: Binding affinity to adrenergic Alpha-1B receptor at 1 uM by radioligand displacement assay; in short: as §2

T1 sequence (P50406 whole entry): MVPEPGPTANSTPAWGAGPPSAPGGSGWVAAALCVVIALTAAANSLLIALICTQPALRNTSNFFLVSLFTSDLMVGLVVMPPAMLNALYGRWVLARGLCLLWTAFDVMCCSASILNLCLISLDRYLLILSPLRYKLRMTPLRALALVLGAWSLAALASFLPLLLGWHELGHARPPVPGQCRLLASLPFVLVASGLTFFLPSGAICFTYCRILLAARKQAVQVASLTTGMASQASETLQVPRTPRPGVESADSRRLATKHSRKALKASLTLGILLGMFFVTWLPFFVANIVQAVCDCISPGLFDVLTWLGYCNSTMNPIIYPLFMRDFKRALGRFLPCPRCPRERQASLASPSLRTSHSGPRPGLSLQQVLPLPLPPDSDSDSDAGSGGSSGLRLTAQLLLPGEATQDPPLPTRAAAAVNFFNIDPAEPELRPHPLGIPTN

Structure (SMILES): CN1CCc2[nH]c3ccc(S(=O)(=O)c4cccc(F)c4)cc3c2C1
- Imax [1]: 100%

Structure (SMILES): Cc1ccc(S(=O)(=O)n2c3c(c4cc(S(=O)(=O)c5ccccc5)ccc42)CN(C)CC3)cc1
- Imax [1]: 100%
- pIC50 ([2]; read-out: IC50): 4.55

Structure (SMILES): CN1CCc2c(c3cc(S(=O)(=O)c4ccccc4)ccc3n2C)C1
- Imax [1]: 100%
- Activity [3]: Active
- Activity [4]: Active
- Activity [5]: Active
- Activity [6]: Active
- Activity [7]: Active
- Activity [8]: Active
- Activity [9]: Active
- Activity [10]: Active
- pKi [11]: 8.24

Structure (SMILES): CN1CCc2[nH]c3ccc(S(=O)(=O)Nc4cccc(F)c4)cc3c2C1
- Imax [1]: 100%
- Activity [12]: 20%
- Activity [13]: 60%
- pKi [14]: 8.15
- Activity [15]: 29%
- Activity [16]: Dose-dependent effect
- pKi [16]: 7.38
- Activity [17]: 60%
- Activity [18]: 80%
- Activity [19]: 15%
- Activity [20]: 27%
- Activity [21]: 20%
- Activity [22]: 80%
- Activity [23]: 80%
- Activity [24]: Dose-dependent effect
- pKi [25]: 7.41
- Activity [11]: Dose-dependent effect
- pKi [11]: 8.68
- Activity [26]: 80%
- Activity [27]: 35%
- Activity [28]: 80%
- Activity [29]: 37%

Structure (SMILES): CN1CCN(S(=O)(=O)c2ccc3[nH]c4c(c3c2)CN(C)CC4)CC1
- Imax [1]: 100%

Structure (SMILES): CN1CCc2c(c3cc(S(C)(=O)=O)ccc3n2C)C1.Cl
- IC50 ([2]; hek293): Not Active
